# T cruzi repl = T. cruzi replication inhibition | T. cruzi beta-gal in NIH3T3, luminescence, 90 h | actives 1.4% (n = 300,000) | AID 1885 | inhibition, % (concentration not given with the values);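 active = mean inhibition across valid replicates above about 55%, limit read from the data; inconclusive = mean below that limit but half or more replicates reach it; inactive = mean below it, under half of replicates reach it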;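 also: signal also drops with host cell toxicity which is not excluded here; 0% = plate median of DMSO wells and 100% = zero luminescence signal; higher percent means less beta-gal luminescence so fewer parasites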
#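 Assay system: NIH/3T3 fibroblasts plus reporter T. cruzi. Amount: NIH/3T3 cells, 5,000 per well. Buffer or medium: DMEM, 2% fetal bovine serum. Doses: compound pinned at 50 nL/well, DMSO. Schedule: ≥90 h infection period, 3 h prior cell attachment. Signal: luminescent β-galactosidase signal after 60 min lysis. Read-out: parasite load inhibition, %.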
# NALP3 yeast inh = NALP3 inhibition in yeast. Yeast reconstituted NLRP3/ASC/caspase-1, beta-gal luminescence, 24 h. inhibition, % at 10 µM. actives 0.39% (n = 330,000);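 active = inhibition of 50% or more; inactive = inhibition below 50%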;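 also: plate controls were induced DMSO wells for no effect and uninduced yeast grown without galactose for full effect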
# Calb FLC = affects C. albicans growth with fluconazole | C. albicans CaCi-2 + fluconazole, Alamar Blue growth, 48 h | growth inhibition, % (test concentration not listed) | AID 1979 | actives 0.57% (n = 300,000);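 active = growth inhibition above about 58% in most replicates, limit read from the data, passing the limit was not always enough; inconclusive = exactly half the replicates above a set limit; inactive = most replicates below a set limit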;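 also: all wells also contain fluconazole at 8 µg/ml as a sub-toxic cotreatment; 0% = median of DMSO wells and 100% = median of geldanamycin control wells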
# NALP1 inh = inhibitors of NALP1 inflammasome in yeast | S. cerevisiae NALP1/ASC/caspase-1 growth, X-gal OD620, 72 h | inhibition, % at 10 µM | actives 0.61% (n = 280,000) | AID 2071; in the data active = inhibition mostly above about 24%, no sharp cut-off; inactive = mostly below about 32%
# PolyA inh = blocks polyadenylation in yeast reporter cells; actives 0.02% (n = 300,000); S. cerevisiae SKY197-pL101 polyadenylation reporter, beta-gal luminescence; efflux-impaired pdr1/pdr3 knockout yeast; score 100 = 6 SD above DMSO; activity score, % at 12 µM;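 active = lowest replicate activity score at least 50, where 100 means six control SD above control mean; inconclusive = lowest score under 50 but half or more replicates reach 50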;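 also: yeast exposed to compound for 9 h at 30 °C; higher score means more reporter readthrough which indicates perturbed polyadenylation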
# L major viab = inhibitors of Leishmania major promastigote growth. Leishmania major promastigotes, resazurin fluorescence viability. actives 9% (n = 200,000). inhibition, % at 10 µM; in the data active = inhibition above about 50%;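 also: promastigotes grown with compound for 44 hours at 28 °C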
# Starred values were filed as active, the others as inactive; ? = inconclusive; · = no result given. The entries come from a sample that favours hits as a whole.
SMILES,T cruzi repl,NALP3 yeast inh,Calb FLC,NALP1 inh,PolyA inh,L major viab
COc1ccc(CCN(C(=O)c2ccccc2)C2=CC3CCC(C2)N3C)cc1OC (stereo unspecified),-5.7,·,4.2,10.7,-9.5,-3.3
OC(COCc1ccc2c(c1)OCO2)CN1CCC(Cc2ccccc2)CC1 (stereo unspecified),35.4,28.3,-32.3,4.6,-11.3,87.3*
O=C(NCc1ccco1)c1ccc(Cl)c(S(=O)(=O)N2CCCC2)c1,·,6.4,·,·,·,·
Cc1ccc2c(c1)cc(CN(Cc1ccc3c(c1)OCO3)S(=O)(=O)c1ccccc1)c1nnnn12,41.4,11.2,-1.0,14.9,6.5,99.0*
O=C(CCCNC(=O)c1ccc(Cl)cc1)NCc1ccccc1Cl,-7.3,5.7,·,-42.3,3.9,·
CCOC(=O)CSc1nc2c(sc3ccccc32)c(=O)n1CCCN1CCOCC1,17.3,4.4,14.2,39.6,0.8,100.0*
Cc1nc(Cl)sc1C(=O)Nc1cccc(Cl)c1C,-10.7,-4.9,-15.2,22.1,-3.1,-5.0
Cn1c(SCC(=O)NCCN2C(=O)CSC2=O)nnc1-c1ccccc1,-18.5,-4.1,42.6,35.6,11.0,55.8*
CN1CCC(N(C)C(=O)/C=C/c2cn(-c3ccccc3)nc2-c2cccs2)CC1,?,12.5,33.4,20.9,7.1,100.7*
COc1ccc(C(C)(C)C)cc1NC(=O)COC(=O)CN1C(=O)NC2(CCCCC2C)C1=O (stereo unspecified),·,11.1,·,·,·,·
CN(c1ccc(OCC(=O)Nc2nc(-c3ccccc3)cs2)cc1)S(=O)(=O)c1ccc(F)cc1,55.0*,20.0,26.9,26.8,14.7,97.2*
Clc1ccc(Nc2nc(-c3ccncc3)cs2)cc1,56.6*,5.5,3.1,·,2.8,-0.8
COc1ccc(C(=O)Nc2nc3ccccc3[nH]2)cc1OC,-11.0,8.9,-9.6,1.6,4.6,65.4*
CCN1CCN(c2cc(C)c3cc(NC(=S)N4CCCCC4)ccc3n2)CC1,57.7*,7.2,?,4.6,1.2,57.7*
COC(=O)c1cccc(NS(=O)(=O)c2ccc(OC)c(OC)c2)c1C,-12.4,10.9,-4.9,7.2,6.9,-1.4
N#C/C(=N\Nc1ccccc1)C(=N)N1CCCCC1,-2.5,5.6,36.6,7.9,18.0,89.8*
O=C(c1cnn2c(C(F)(F)F)cc(-c3ccccc3)nc12)N1CCCCC1c1cccnc1 (stereo unspecified),58.6*,8.7,44.7,6.3,-11.4,52.0*
Cn1nc(C(C)(C)C)c(NC(=O)c2ccc(F)cc2)c1C(C)(C)C,1.8,4.7,-2.3,28.7,?,·
OC1(c2ccccc2)CCN(Cc2ccccc2)C2CCCCC21 (stereo unspecified),-1.5,-8.9,-1.2,12.5,17.1,96.8*
CC(C)OP(=O)(OC(C)C)C(Nc1ccccc1)c1ccccc1C(F)(F)F (stereo unspecified),9.1,-4.7,7.8,32.4,-11.1,94.5*
CC1(C)C2CC=C(/C=N/NC(=S)NCCc3ccccc3)C1C2 (stereo unspecified),5.7,23.8,-6.3,9.5,-13.4,86.8*
COc1ccc(C(=O)N=S2CCN(C(=O)c3ccc(Cl)cc3)CC2)cc1,1.0,4.3,-23.9,4.7,22.2,·
O=C(NC1CCN(C(=S)NCc2ccco2)CC1)C12CC3CC(CC(C3)C1)C2,12.8,6.4,0.1,33.6,-9.0,33.1
O=C(Cc1c(Sc2ccccc2)c2ccccc2n1Cc1ccccc1)NCCO,17.6,2.1,15.7,38.8,-1.8,58.2*
CCOC(=O)N1CCN(C(=S)Nc2ccc3nc(N4CCN(CC)CC4)cc(C)c3c2)CC1,22.7,26.3,-15.7,-44.8,0.2,71.8*
SMILES,T cruzi repl,NALP3 yeast inh,Calb FLC,NALP1 inh,PolyA inh,L major viab
CCN(CC)S(=O)(=O)c1ccc2nnn(O)c2c1,-22.7,-19.9,-1.3,-1.1,13.5,-6.5
Cc1nnc2n(c1=O)N=C(c1ccc(Cl)cc1)CS2,-0.1,17.9,26.7,23.2,2.1,80.5*
Clc1ccc(CN2CCC(c3ccccc3)CC2)cc1,27.8,12.3,-4.6,29.6,2.0,·
CC(OC(=O)CCc1nc2ccccc2c(=O)[nH]1)C(=O)NC1CCCC1 (stereo unspecified),-39.2,6.3,-3.1,30.5,18.4,-4.3
O=C(O)c1ccc(N/N=C/c2cn(Cc3ccc(F)cc3)c3ccccc23)cc1,-3.4,12.3,-10.4,6.7,-5.7,·
Cc1ccc(Cn2cc(S(=O)(=O)c3ccc(C(C)C)cc3)c(=O)c3cc4c(cc32)OCO4)cc1,37.1,-1.8,3.3,40.7,15.2,65.2*
O=C(OCCOc1cccc(Cl)c1)c1cc(S(=O)(=O)N2CCCCC2)ccc1N1CCOCC1,64.8*,17.8,-0.7,·,-7.3,·
CC(=O)c1ccc(OCC(O)CN2CCN(CC(O)COc3ccc(C(C)=O)cc3)CC2)cc1 (stereo unspecified),-11.4,6.8,-1.5,5.5,5.4,-7.7
O=C(/C=C/c1cccc(Cl)c1)NNC(=O)c1ccncc1,·,13.4,·,·,·,·
Cc1nc(NS(=O)(=O)c2ccc(Br)cc2)c2c3c(sc2n1)CCC3,-14.5,10.4,92.2*,-0.4,0.5,-4.4
CNCC(C)COc1ccccc1OCc1ccccc1 (stereo unspecified),8.6,2.2,-27.1,26.2,20.8,98.8*
O=C(CN1CCC(c2nc3ccccc3s2)CC1)NCc1cccs1,68.0*,-16.7,12.8,18.8,-27.2,2.8
CCOC(=O)CC1C(=O)NCCN1S(=O)(=O)c1ccc(Br)cc1 (stereo unspecified),-16.4,0.0,-5.4,-12.1,18.3,-2.2
O=[N+]([O-])c1ccc(Nc2ccccc2F)nc1,12.8,16.5,-35.3,0.7,-1.5,-5.1
OC1CCN(C(c2ccc3ncccc3c2)c2nnnn2C2CCCCC2)CC1 (stereo unspecified),3.4,-1.8,-0.6,-2.9,-12.0,4.6
O=C(NC(=S)N(CCc1ccccc1)CCc1ccccc1)c1ccco1,39.4,8.3,-24.9,19.0,-16.1,94.7*
Cc1nc(NC(=O)c2c(-c3ccccc3)noc2C)sc1C(=O)N(C)C,·,10.7,120.4*,1.7,·,·
O=C(CSC1=NS(=O)(=O)c2ccccc2N1)Nc1cccc(F)c1,-7.3,12.4,-0.8,·,18.1,·
CC(=O)N1CCN(c2ccc(NC(=O)c3ccc([N+](=O)[O-])o3)cc2Cl)CC1,6.4,18.6,-2.7,0.2,-6.7,·
CC(C)(C)n1nnnc1C(c1cccnc1)N1CCN(c2ccccn2)CC1 (stereo unspecified),49.2,11.2,-4.3,-2.6,1.9,80.8*
CCCCN(C(=O)c1oc2ccc(OCC)cc2c1C)c1c(N)n(CC(C)C)c(=O)[nH]c1=O,6.2,5.4,0.7,·,-8.8,·
O=C(NCCc1c[nH]c2ccccc12)C(=O)NCC(c1ccco1)N1CCN(c2ccccc2F)CC1 (stereo unspecified),20.2,3.2,-11.6,19.3,-12.2,75.6*
CCNS(=O)(=O)c1ccc(Br)c(C(=O)OC(C)C(=O)NCC2CCCCC2)c1 (stereo unspecified),·,-3.9,·,·,·,·

# High-throughput results from PubChem.
